Reference: ChEMBL document CHEMBL4270554, “Discovery of the cancer cell selective dual acting anti-cancer agent (Z)-2-(1H-indol-3-yl)-3-(isoquinolin-5-yl)acrylonitrile (A131)” (Eur J Med Chem, 2018)

Experiments:
[1] = Antiproliferative activity against human hTERT-RPE1 cells after 72 hrs by MTT assay; type: cell-based, TERT-RPE1
How it was run: (§1)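 Cells cultured at 37 °C, 5% CO₂ in medium with 10% FBS and penicillin/streptomycin, used within 12-20 passages. Seeded at 2.5×10^3 cells/well for 24 h, then compound added from DMSO stocks at 200-fold final concentration (final DMSO 0.5% v/v). After 72 h, 0.5 mg/mL MTT for 3 h, formazan dissolved in DMSO, A570 read. IC50 from sigmoidal fit; three independent determinations.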

[2] = test system: SNU-16; assay: Antiproliferative activity against human SNU16 cells after 72 hrs by MTT assay; type: functional; conditions: SNU-16, 72 h; how it was run: as §1
[3] = test system: SNU1; assay: Antiproliferative activity against human SNU1 cells after 72 hrs by MTT assay; type: functional; conditions: SNU1, 72 h; how it was run: as §1
[4] = Antiproliferative activity against human SNU1750 cells after 72 hrs by MTT assay; type: functional; how it was run: as §1
[5] = test system: HCT-15; assay: Antitumor activity against human HCT15 cells xenografted in BALB/c athymic nu/nu mouse assessed as tumor growth inhibition at 20 mg/kg, ip bid administered 12 days relative to control; type: functional; conditions: HCT-15, ip, 288 h, read-out: TGI
How it was run: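 Female BALB/c nu/nu mice (5-7 weeks) given 5×10^6 HCT15 cells subcutaneously in flank. At 100–300 mm³, randomized into groups of 6. Dosed IP twice daily for 12 days at 20 mg/kg in 10% DMSO, 50% PEG400, deionized water pH 5.0, vs vehicle. Tumor volumes tracked; mean ± SEM, two-way ANOVA vs vehicle.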

[6] = Antiproliferative activity against human BJ cells after 72 hrs by MTT assay; type: cell-based; how it was run: as §1
[7] = test system: HeLa; assay: Potency index, ratio of autophagy induction of test compound to chloroquine in human HeLa cells; type: functional
[8] = test system: BJ; assay: Induction of apoptosis in human BJ cells assessed as activation of caspase-3/7 up to 5 uM after 48 hrs by caspase-Glo 3/7 luminescent assay; type: cell-based
How it was run: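 Normal and transformed BJ cells treated 48 h across a concentration series. Caspase-3/7 activity by Caspase-Glo 3/7 luminescence, normalized to viable cell number from MTT. Mean ± S.D., n=3; two-tailed unpaired t tests.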

[9] = test system: HeLa; assay: Induction of autophagy in human HeLa cells assessed as increase in LC3-2 to LC3-1 ratio at 5 uM after 6 hrs by immunoblot analysis relative to control; type: functional
How it was run: (§2)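 HeLa cells were exposed for 6 h to the compound at 0.625, 1.25, 2.5, 5 or 10 µM, or to DMSO. Cells were lysed in 1% Triton buffer (pH 8.0) with protease and phosphatase inhibitors. Lysates were resolved by 14% SDS-PAGE and immunoblotted for LC3, with β-actin probed. The LC3-II/LC3-I band-intensity ratio was expressed relative to the DMSO control.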

[10] = test system: NUGC-3; assay: Antiproliferative activity against human NUGC3 cells after 72 hrs by MTT assay; type: functional; conditions: NUGC-3, 72 h; how it was run: as §1
[11] = Half life in pooled female rat liver microsomes at 3 uM preincubated for 5 mins followed by NADPH addition measured after 45 mins by LC-MS/MS method; type: ADME, microsome
How it was run: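 Pooled female or male rat liver microsomes (0.3 mg protein/mL) with 3 μM substrate in 0.1 M phosphate buffer pH 7.4, pre-incubated 5 min at 37 °C, started with 1 mM NADPH. Samples at 0-45 min quenched in cold acetonitrile with internal standard, analysed by LC-MS/MS. Triplicates; midazolam positive control, no-NADPH negative control.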

[12] = test system: IM95; assay: Antiproliferative activity against human IM95 cells after 72 hrs by MTT assay; type: functional; conditions: IM95, 72 h; how it was run: as §1
[13] = test system: HeLa; assay: Inhibition of colony formation in human HeLa cells at 0.6 uM after 7 days by plate colony counting method relative to control; type: functional; conditions: 168 h
How it was run: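 Anchorage-independent growth: HeLa cells (1×10^4 per well) in 0.4% soft agar layered over 1% agar. Compound added at final 0.15, 0.3, 0.6, 1.25, 2.5 and 5 μM. HeLa colonies counted.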

[14] = test system: HCT-15; assay: Antiproliferative activity against human HCT15 cells after 72 hrs by MTT assay; type: functional; conditions: HCT-15, 72 h; how it was run: as §1
[15] = Antiproliferative activity against human NCC59 cells after 72 hrs by MTT assay; type: functional; how it was run: as §1
[16] = test system: AZ-521 cell line; assay: Antiproliferative activity against human AZ-521 cells after 72 hrs by MTT assay; type: functional; conditions: AZ-521, 72 h; how it was run: as §1
[17] = test system: U2OS; assay: Antiproliferative activity against human U2OS cells after 72 hrs by MTT assay; type: functional; how it was run: as §1
[18] = test system: TAMH; assay: Antiproliferative activity against mouse TAMH cells at 50 uM after 72 hrs by MTT assay; type: cell-based
[19] = test system: HeLa; assay: Induction of autophagy in human HeLa cells assessed as increase in LC3-2 to LC3-1 ratio at 0.625 uM after 6 hrs by immunoblot analysis relative to control; type: functional; how it was run: as §2
[20] = Antiproliferative activity against human NCC24 cells after 72 hrs by MTT assay; type: functional; how it was run: as §1
[21] = Antiproliferative activity against human SNU216 cells after 72 hrs by MTT assay; type: functional; conditions: SNU-216, 72 h; how it was run: as §1
[22] = Selectivity index, ratio of IC50 for human BJ cells to IC50 for human BJ cells transformed with hTert, small t, shRNAs against p53 and pRb and H-RasV12-ER; type: functional
How it was run: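 Normal BJ fibroblasts and transformed BJ fibroblasts were grown at 37 °C in 5% CO₂ with 10% FBS, seeded at 2.5×10^3 cells/well for 24 h, then treated for 72 h at 0.5% v/v final DMSO. MTT at 0.5 mg/mL was added for 3 h, formazan was dissolved in DMSO and absorbance read at 570 nm. IC50 came from sigmoidal fits of three independent determinations. The index is normal-cell IC50 over transformed-cell IC50.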

[23] = test system: MDA-MB-231; assay: Antiproliferative activity against human MDA-MB-231 cells after 72 hrs by MTT assay; type: functional; conditions: MDA-MB-231, 72 h; how it was run: as §1
[24] = Antiproliferative activity against human Ist1 cells after 72 hrs by MTT assay; type: functional; how it was run: as §1
[25] = test system: hTERT-BJ; assay: Induction of autophagy in human hTERT-BJ cells transformed with hTert, small t, shRNAs against p53 and pRb and H-RasV12-ER assessed as increase in LC3-2 to LC3-1 ratio at 5 uM after 24 hrs by immunoblot analysis relative to control; type: functional
How it was run: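 Fully transformed BJ fibroblasts (hTert, small t, shRNAs to p53 and pRb, H-RasV12-ER) grown at 37 °C, 5% CO2 in 10% FBS medium; treated 24 h at 5 μM. Triton lysis, 14% SDS-PAGE, LC3 immunoblot; LC3-II/LC3-I band ratio relative to DMSO-treated control, under 2-fold induction deemed insignificant.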

[26] = test system: BJ; assay: Antiproliferative activity against human BJ cells assessed as reduction in cell viability at 5 uM incubated for 2 days followed by compound washout measured after 11 days by cell counting method; type: cell-based; conditions: 48 h
How it was run: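 Normal BJ fibroblasts synchronized in G1 by 2-day serum starvation (0.1% FBS), released into 10% FBS medium and exposed to 5 μM for 2, 4 or 11 days. After 2 or 4 days drug removed and growth continued in fresh medium up to 11 days. Total cell numbers by automated counter; mean ± S.D., n>6.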

Question: Which GI50 at 72 h [1] does the source give for N#C/C(=C\c1cccc2cnccc12)c1c[nH]c2ccccc12 here?
Answer: 5200 nM

Question: And the GI50 [2]?
Answer: 1000 nM

Question: What about the GI50 [3] of the same compound?
Answer: 900 nM

Question: And the GI50 [4]?
Answer: 700 nM

Question: What about the inhibition in vivo at 20 mg/kg [5] of the same compound?
Answer: 74%

Question: What about the GI50 at 72 h [6] of the same compound?
Answer: 8100 nM

Question: What about the Ratio [7] of the same compound?
Answer: 4 - 10

Question: What about the Activity [8] of the same compound?
Answer: Non-Toxic

Question: What about the “fold change (FC)” value [9] of the same compound?
Answer: 4.3

Question: And the GI50 [10]?
Answer: 1000 nM

Question: What about the half-life at 3 µM [11] of the same compound?
Answer: 40.2 min

Question: What about the GI50 [12] of the same compound?
Answer: 1000 nM

Question: What about the inhibition at 0.6 µM [13] of the same compound?
Answer: 50%

Question: And the GI50 [14]?
Answer: 500 nM

Question: And the GI50 [15]?
Answer: 900 nM

Question: And the GI50 [16]?
Answer: 2400 nM

Question: And the GI50 [17]?
Answer: 1500 nM

Question: What about the Activity [18] of the same compound?
Answer: 57.3%

Question: And the “fold change (FC)” value [19]?
Answer: 1

Question: And the GI50 [20]?
Answer: 1200 nM

Question: What about the GI50 [21] of the same compound?
Answer: 1900 nM

Question: And the “Ratio IC50” value [22]?
Answer: 8.5

Question: And the GI50 [23]?
Answer: 1100 nM

Question: What about the GI50 [24] of the same compound?
Answer: 2200 nM

Question: And the “fold change (FC)” value [25]?
Answer: 5

Question: What about the Activity [26] of the same compound?
Answer: Non-Toxic
